According to ChEMBL document CHEMBL1128573, “Synthesis and in vitro evaluation of 4-substituted N-(1,1-dimethylethyl)-3-oxo-4-androstene-17 beta-carboxamides as 5 alpha-reductase inhibitors and antiandrogens” (J Med Chem, 1995):

Tests used:
[1] = In vitro inhibition of 5-alpha-dihydrotestosterone stimulated shionogi cell proliferation.; type: functional; details: Mus musculus
Outline: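 Androgen-sensitive Shionogi mouse mammary carcinoma clone SEM-107 (passage 23) plated at 17400 cells/mL in MEM with 2% dextran-charcoal-treated FCS. Cells grew 13 days with medium changes every 3–4 days, then were methanol-fixed. DNA content was measured, and IC50 was fitted by weighted iterative nonlinear least squares.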

[2] = molecular target: T1, 3-oxo-5-alpha-steroid 4-dehydrogenase 1 (Homo sapiens, UniProt P18405); experiment: In vitro inhibition of human tSteroid 5-alpha-reductase type I in transfected 293 cells using [3H]- delta4-Androstenedione as substrate.; type: cell-based, HEK293
T1 sequence (P18405 whole entry): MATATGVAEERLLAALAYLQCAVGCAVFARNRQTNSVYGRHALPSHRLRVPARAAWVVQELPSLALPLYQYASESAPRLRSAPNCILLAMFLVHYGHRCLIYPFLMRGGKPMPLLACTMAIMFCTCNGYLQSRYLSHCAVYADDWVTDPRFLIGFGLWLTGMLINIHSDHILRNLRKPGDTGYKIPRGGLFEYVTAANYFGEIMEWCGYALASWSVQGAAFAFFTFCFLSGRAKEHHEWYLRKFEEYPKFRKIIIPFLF
Outline: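 Homogenate of 293 cells transfected with human type 1 cDNA was the enzyme source. Compounds in ethanol were diluted in 50 mM Tris-HCl pH 7.5 with 20% glycerol and 1 mM EDTA. Screening was at 1 and 0.1 μM, with 12-point IC50 curves (0.1–1000 nM) for actives. Reactions used [3H]androstenedione and 500 μM NADPH for 60 min at 37 °C, followed by ether extraction, TLC and counting of androstanedione as % of control.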

[3] = molecular target: T2, 3-oxo-5-alpha-steroid 4-dehydrogenase 2 (Homo sapiens, UniProt P31213); experiment: In vitro inhibition of human Steroid 5-alpha-reductase type 2 in transfected SW-13 cells using [3H]- delta4-Androstenedione as substrate; type: cell-based
T2 sequence (P31213 whole entry): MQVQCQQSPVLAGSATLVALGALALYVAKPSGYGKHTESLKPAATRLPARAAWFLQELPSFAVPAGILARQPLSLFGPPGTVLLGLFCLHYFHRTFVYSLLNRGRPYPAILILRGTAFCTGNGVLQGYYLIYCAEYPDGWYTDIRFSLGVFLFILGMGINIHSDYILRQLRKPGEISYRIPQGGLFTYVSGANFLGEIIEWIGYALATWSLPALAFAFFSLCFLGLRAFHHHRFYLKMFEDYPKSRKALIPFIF
Outline: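 Homogenate of SW-13 cells transfected with human type II cDNA was the enzyme source. Compounds in ethanol were diluted in 50 mM Tris-HCl pH 7.5 with 20% glycerol and 1 mM EDTA. They were screened at 1 and 0.1 μM; those giving ≥50% inhibition at 1 μM were run at 12 concentrations, 0.1–1000 nM. Reactions used [3H]androstenedione and 500 μM NADPH for 60 min at 37 °C. Steroids were ether-extracted and TLC-separated, and androstanedione radioactivity was expressed as % of control.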

[4] = In vitro inhibition of 5-alpha-dihydrotestosterone stimulated shionogi cell proliferation; NA is not active; type: functional, Mus musculus
Outline: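 Shionogi mouse mammary carcinoma clone SEM-107 (passage 23), plated at 17400 cells/mL in MEM with 2% charcoal-treated FCS. Grown 13 days with medium changed every 3–4 days. Methanol-fixed, DNA content measured. IC50 by weighted iterative nonlinear least-squares regression; means ± SEM.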

[5] = molecular target: T1, 3-oxo-5-alpha-steroid 4-dehydrogenase 1; experiment: In vitro inhibition of human Steroid 5-alpha-reductase type I in transfected 293 cells using [3H]- delta4-Androstenedione as substrate; NA is not active; type: cell-based; details: hek293
Outline: (§1)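 Homogenate of 293 cells transfected with human type 1 cDNA. Compounds diluted in 50 mM Tris-HCl pH 7.5, 20% glycerol, 1 mM EDTA, first screened at 1 and 0.1 μM. Those reaching 50% inhibition at 1 μM were run at 12 levels, 0.1–1000 nM. Incubated with 1 nM [3H]androstenedione and 500 μM NADPH, 60 min, 37 °C. Ether extraction, TLC, androstanedione radioactivity as % of control.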

[6] = molecular target: T2, 3-oxo-5-alpha-steroid 4-dehydrogenase 2; experiment: In vitro inhibition of human Steroid 5-alpha-reductase type 2 in transfected SW-13 cells using [3H]- delta4-Androstenedione as substrate; NA is not active; type: cell-based
Outline: as §1, with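 “of SW-13” for “of 293”, “type II” for “type 1”, “with 5” for “with 1”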

[7] = molecular target: T1, 3-oxo-5-alpha-steroid 4-dehydrogenase 1; experiment: In vitro inhibition of human Steroid 5-alpha-reductase type I in transfected 293 cells using [3H]- delta4-Androstenedione as substrate; type: cell-based, HEK293
Outline: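 Homogenate of 293 cells transfected with human type 1 5α-reductase cDNA was used as enzyme. Compounds were dissolved in ethanol and diluted in 50 mM Tris-HCl pH 7.5 with 20% glycerol and 1 mM EDTA. They were screened at 1 and 0.1 μM; those giving ≥50% inhibition at 1 μM were tested at 12 concentrations from 0.1 to 1000 nM. Incubation used [3H]androstenedione and 500 μM NADPH for 60 min at 37 °C, followed by ether extraction, TLC, and counting of androstanedione as % of control.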

Row | Compound | IC50 [1] [nM] | IC50 [2] [nM] | IC50 [3] [nM] | IC50 [4] | IC50 [5] | IC50 [6] | IC50 [7] [nM]
1 | CC(C)(C)NC(=O)[C@H]1CCC2C3CCC4=C(Cl)C(=O)CC[C@]4(C)C3CC[C@@]21C (stereo partly specified) | 170 | > 1000 | 192 | – | – | – | –
2 | CC(C)(C)NC(=O)[C@H]1CCC2C3CCC4=C(S)C(=O)CC[C@]4(C)C3CC[C@@]21C (stereo partly specified) | 279 | 709 | 437 | – | – | – | –
3 | CC(C)(C)NC(=O)[C@H]1CCC2C3CCC4=C(O)C(=O)CC[C@]4(C)C3CC[C@@]21C (stereo partly specified) | 242 | > 1000 | 172 | – | – | – | –
4 | [3H]C1CC2=CC(=O)CC[C@]2(C)[C@H]2CC[C@]3(C)C(=O)CC[C@H]3[C@H]12 (stereo partly specified) | – | 2700 | 83.9 | Not Active | – | – | –
5 | CC(C)(O)C(=O)Nc1ccc([N+](=O)[O-])c(C(F)(F)F)c1 [HYDROXYFLUTAMIDE] | 117 | – | – | – | Not Active | Not Active | –
6 | CC(C)(C)NC(=O)[C@H]1CCC2C3CCC4=C(Br)C(=O)CC[C@]4(C)C3CC[C@@]21C (stereo partly specified) | 184 | 981 | 387 | – | – | – | –
7 | CC(C)(C)NC(=O)[C@H]1CC[C@H]2[C@@H]3CC[C@H]4NC(=O)C=C[C@]4(C)[C@H]3CC[C@]12C [FINASTERIDE] | – | – | 8.47 | Not Active | – | – | 218
